Source: ChEMBL document CHEMBL1133605, “3,5-Bis(trifluoromethyl)pyrazoles: a novel class of NFAT transcription factor regulator” (J Med Chem, 2000)

Legend:
[1] = species: Homo sapiens; assay: Inhibition of interleukin-2 (IL-2) synthesis in human whole blood stimulated by PMA/ionomycin.; format: functional
Method in brief: (§1)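 Heparinized human whole blood was added to serially diluted compound and stimulated with a PMA (50 ng/mL) plus ionomycin mixture. After 24 h, plasma was collected by centrifugation and IL-2 was measured by in-house ELISA.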

[2] = species: Homo sapiens; assay: In vitro protein binding in human serum at 5 ug/ml; format: ADME
Method in brief: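 Samples were incubated 30 min at room temperature, then ultrafiltered through a 30 000 MW cutoff device at 2000g for 25 min at room temperature. Free drug in the filtrate was quantified by HPLC.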

[3] = Area under curve in rat at 4 mpk upon peroral administration; format: ADME, organism-based; settings: in vivo, po, 4 mg/kg
[4] = Maximum concentration in rat at 4 mpk upon peroral administration; format: ADME, organism-based; design: dose 4 mpk, route oral; settings: in vivo, po, 4 mg/kg
[5] = Half-life in rat at 4 mpk upon peroral administration; format: ADME, organism-based; settings: in vivo, po, 4 mg/kg
[6] = Oral bioavailability in rat (dose 4 mg/kg); format: ADME, organism-based; settings: in vivo
[7] = Bronchoalveolar lavages was collected after 6 hr in an ascaris-induced nonhuman primate model of asthma at 30 mg/kg dose (for IL-8); format: functional
Method in brief: (§2)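 Ascaris-induced asthma model in nonhuman primates. Dosing by oral gavage at -26, -2 and +22 h relative to antigen inhalation. Bronchoalveolar lavage was taken at day -5 (baseline), at +6 h for IL-5, IL-8 and eotaxin, and at +48 h for eosinophil influx. Data are mean percentage inhibition versus crossover vehicle control, with paired t-test.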

[8] = Bronchoalveolar lavages was collected after 6 hr in an ascaris-induced nonhuman primate model of asthma at 30 mg/kg dose (for eotaxin); format: functional; method in brief: as §2
[9] = Resistance evaluated in an ascaris-induced nonhuman primate model of asthma after 10 min at 30 mg/kg dose; format: functional
Method in brief: (§3)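 Antigen (Ascaris) inhalation challenge in nonhuman primates, with oral gavage dosing at -26, -2 and +22 h relative to inhalation. Respiratory system resistance was measured at baseline, at +10 min (immediate response) and at +6 h (late phase). Data are mean percentage inhibition versus crossover vehicle control, with paired t-test.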

[10] = Resistance evaluated in an ascaris-induced nonhuman primate model of asthma after 6 hour at 30 mg/kg dose; format: functional; method in brief: as §3
[11] = Bronchoalveolar lavages was collected after 48 hr in an ascaris-induced nonhuman primate model of asthma (for eosinophil influx, eos) at 25 mg/kg dose; format: functional; settings: dose 30 mg/kg; in the assay text read “30 mg/kg” for “25 mg/kg”; method in brief: as §2
[12] = Bronchoalveolar lavages was collected after 6 hr in an ascaris-induced nonhuman primate model of asthma at 30 mg/kg dose (for IL-5); format: functional; method in brief: as §2
[13] = species: Homo sapiens; assay: Tested for interleukin-2 (IL-2) synthesis inhibition in human whole blood stimulated by PMA/ionomycin.; format: functional; method in brief: as §1
[14] = Resistance evaluated in an ascaris-induced nonhuman primate model of asthma after 6 hour at 25 mg/kg dose; format: functional; method in brief: as §3
[15] = Bronchoalveolar lavages was collected after 6 hr in an ascaris-induced nonhuman primate model of asthma at 25 mg/kg dose (for IL-5); format: functional; method in brief: as §2
[16] = Bronchoalveolar lavages was collected after 6 hr in an ascaris-induced nonhuman primate model of asthma at 25 mg/kg dose (for eotaxin); format: functional; method in brief: as §2
[17] = Bronchoalveolar lavages was collected after 48 hr (for eosinophil influx, eos) at 25 mg/kg dose; format: functional; method in brief: as §2
[18] = Bronchoalveolar lavages was collected after 6 hr in an ascaris-induced nonhuman primate model of asthma at 1 mg/kg dose (for IL-5); format: functional; method in brief: as §2
[19] = Bronchoalveolar lavages was collected after 6 hr in an ascaris-induced nonhuman primate model of asthma at 1 mg/kg dose (for eotaxin); format: functional; method in brief: as §2
[20] = Bronchoalveolar lavages was collected after 6 hr in an ascaris-induced nonhuman primate model of asthma at 1 mg/kg dose (for IL-8); format: functional; method in brief: as §2
[21] = Resistance evaluated in an ascaris-induced nonhuman primate model of asthma after 10 min at 1 mg/kg dose; format: functional; method in brief: as §3
[22] = Inhibition of eosinophil influx in bronchoalveolar lavage after 48 hr at 1 mg/kg dose
[23] = Resistance evaluated in an ascaris-induced nonhuman primate model of asthma after 6 hour at 1 mg/kg dose; format: functional; method in brief: as §3

| SMILES | IC50 [1] | Binding [2] | AUC [3] | Cmax [4] | half-life [5] | bioavailability [6] | also measured |
| --- | --- | --- | --- | --- | --- | --- | --- |
| O=C(Nc1ccc(-n2nc(C(F)(F)F)cc2C(F)(F)F)cc1)c1ccc(Cl)cc1 | 6.03 µM | 99.9% | – | – | – | – | – |
| O=C(Nc1ccc(-n2nc(C(F)(F)F)cc2C(F)(F)F)cc1)c1cc(F)ccc1F | 0.372 µM | 99.9% | – | – | – | – | – |
| CSc1cc(C(F)(F)F)nn1-c1ccc(NC(=O)c2ccncc2F)cc1 | 0.944 µM | – | 7790 ng·h/mL | 870 ng/mL | 5.2 h | 63% | – |
| Cc1noc(C)c1C(=O)Nc1ccc(-n2nc(C(F)(F)F)cc2C(F)(F)F)cc1 | 1.98 µM | 99.6% | – | – | – | – | – |
| N#Cc1cc(C(F)(F)F)nn1-c1ccc(NC(=O)c2ccccc2F)cc1 | 0.304 µM | – | 3240 ng·h/mL | 280 ng/mL | 6.2 h | 31% | – |
| O=C(Nc1ccc(-n2nc(C(F)(F)F)cc2[N+](=O)[O-])cc1)c1ccncc1F | 0.44 µM | – | 310 ng·h/mL | 220 ng/mL | 1.7 h | 18% | – |
| O=C(Nc1ccc(-n2nc(C(F)(F)F)cc2C(F)(F)F)cc1)c1ccccc1Cl | 0.914 µM | 99.9% | – | – | – | – | – |
| O=C(Nc1ccc(-n2nc(C(F)(F)F)cc2C(F)(F)F)cc1)c1cccc(F)c1F | 0.405 µM | 99.9% | – | – | – | – | – |
| O=C(Nc1ccc(-n2nc(C(F)(F)F)cc2C(F)(F)F)cc1)c1ccncc1F | 0.496 µM | 99.7% | – | – | – | – | – |
| O=C(Nc1ccc(-n2nc(C(F)(F)F)cc2C(F)(F)F)cc1)c1cc(F)cc(F)c1F | 1.47 µM | 99.9% | – | – | – | – | – |
| O=C(Nc1ccc(-n2nc(C(F)(F)F)cc2OC(F)F)cc1)c1ccncc1F | 0.182 µM | – | 7750 ng·h/mL | 610 ng/mL | 6.8 h | 74% | inhibition [7]: 69%; inhibition [8]: 56%; inhibition [9]: 61%; inhibition [10]: 69%; inhibition [11]: 185%; inhibition [12]: 73% |
| COc1cc(C(F)(F)F)nn1-c1ccc(NC(=O)c2ccncc2F)cc1 | 0.261 µM | – | 3050 ng·h/mL | 1480 ng/mL | 1 h | 68% | – |
| Cc1nnsc1C(=O)Nc1ccc(-n2nc(C(F)(F)F)cc2C(F)(F)F)cc1 | 1.74 µM | 99.8% | – | – | – | – | – |
| O=C(Nc1ccc(-n2[nH]c(C(F)(F)F)cc2=O)cc1)c1ccncc1F | – | – | – | – | – | – | inhibition [13]: 16% |
| N#Cc1cc(C(F)(F)F)nn1-c1ccc(NC(=O)c2ccncc2F)cc1 | 0.24 µM | – | 10900 ng·h/mL | 1090 ng/mL | 4.3 h | 78% | – |
| CC(=O)c1cc(C(F)(F)F)nn1-c1ccc(NC(=O)c2ccccc2F)cc1 | 1.57 µM | – | 1110 ng·h/mL | 120 ng/mL | – | 5% | – |
| O=C(Nc1ccc(-n2nc(C(F)(F)F)cc2Cl)cc1)c1ccncc1F | 0.158 µM | – | 11000 ng·h/mL | 780 ng/mL | 4.8 h | 79% | – |
| O=C(Nc1ccc(-n2nc(C(F)(F)F)cc2C(F)(F)F)cc1)c1ccccc1F | 2.27 µM | 99.9% | – | – | – | – | – |
| O=C(Nc1ccc(-n2nc(C(F)(F)F)cc2Br)cc1)c1ccncc1F | 0.288 µM | – | 16400 ng·h/mL | 1040 ng/mL | 7.2 h | 94% | – |
| COc1cc(C(F)(F)F)nn1-c1ccc(NC(=O)c2ccccc2F)cc1 | 0.57 µM | – | 970 ng·h/mL | 70 ng/mL | – | 26% | – |
| O=C(Nc1ccc(-n2nc(C(F)(F)F)cc2C(F)(F)F)cc1)c1ccncc1 | 0.701 µM | 99.7% | – | – | – | – | – |
| C/C=C/C[C@@H](C)[C@@H](O)[C@H]1C(=O)N[C@@H](CC)C(=O)N(C)CC(=O)N(C)[C@@H](CC(C)C)C(=O)N[C@@H](C(C)C)C(=O)N(C)[C@@H](CC(C)C)C(=O)N[C@@H](C)C(=O)N[C@H](C)C(=O)N(C)[C@@H](CC(C)C)C(=O)N(C)[C@@H](CC(C)C)C(=O)N(C)[C@@H](C(C)C)C(=O)N1C [CYCLOSPORINE] | – | – | – | – | – | – | inhibition [14]: 90%; inhibition [15]: 92%; inhibition [16]: 62%; inhibition [17]: 137% |
| C[C@]12C=CC(=O)C=C1CC[C@@H]1[C@@H]2[C@@H](O)C[C@@]2(C)[C@H]1CC[C@]2(O)C(=O)CO [PREDNISOLONE] | – | – | – | – | – | – | inhibition [18]: 94%; inhibition [19]: 67%; inhibition [20]: 9%; inhibition [21]: 24%; inhibition [22]: 106%; inhibition [23]: 57% |
